Data: paper PMC11421684 (Food and chemical toxicology : an international journal …, 2014)
Values joined by “and” are separate entries in the source; they are usually repeats but may differ in a detail not shown here. Identical values can stand only once.

What was measured:
[1] = Serum chemistry, renal function; assay type: in vivo, rat; settings: for Blood urea nitrogen (mean ± SEM) / Creatinine (mean ± SEM) / Uric acid (mean ± SEM): serum
In short: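 Serum was taken from pregnant and non-pregnant rats after 10 days of gavage with vehicle or 1000 mg/kg BW/day test compound. Samples were brought to room temperature. BUN, creatinine and uric acid were measured on a benchtop veterinary chemistry analyser. Results were compared with control and the other treated group.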

[2] = oral, female rats; ref Jacob et al., 2012; cited from earlier work
kidney and bladder = assay: Histopathology of kidney and bladder; assay type: in vivo, rat
fetuses = assay: Fetal data; assay type: in vivo, rat; settings: dams, 1000 mg/kg BW/day, GD20
In short: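 Dams were dosed by gavage (1000 mg/kg BW/day or 1% CMC-Na vehicle) for 10 days from GD10. At GD20 necropsy, the gravid uterus was removed whole and weighed. Each viable fetus was recorded for uterine position, sex, weight, crown-rump length and external abnormalities. Runts were defined as below 70% of the control litter average weight by gender.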

kidney = assay: Kidney wet-mount analysis for renal crystals; assay type: in vivo, rat; settings: pregnant and non-pregnant combined, wet-mount
In short: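 After 10 days of gavage at 1000 mg/kg BW/day, a thin fresh renal slice spanning cortex and medulla was weighed. It was compressed between two slides with a coverslip and examined fresh by light microscopy. Crystals were ranked on a subjective 0–5 scale; some views used polarised light.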

[3] = Weight gains, feed and water consumption of gavaged rats; assay type: in vivo, rat; settings: for Total feed consumption (g ± SEM) / Total water consumption (g ± SEM): 1000 mg/kg BW/day
In short: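 Rats were housed singly at 18–26 °C, 40–70% RH and 12 h light/dark, with feed and water ad libitum. They were gavaged for 10 days from GD10 with vehicle (1% CMC-Na) or 1000 mg/kg BW/day test compound. Fluid intake was measured every 3 days and feed every 7 days. For dams, adjusted gain = GD20 body weight minus gravid uterus weight and GD10 weight.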

[4] = Serum triazine analysis by LC-MS/MS; assay type: in vivo; settings: pregnant female rats, individual rat; label = dose group; LOD 0.4 μg/mL
In short: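 Serum was collected from each rat after 10 daily gavages of 1000 mg/kg BW/day test compound or vehicle. Melamine and cyanuric acid were quantified by a previously published LC-MS/MS method, validated with pre-spiked serum samples at several fortification levels. Natural-log serum concentrations were compared between pregnant and non-pregnant rats by two-sided t-test (p ≤ 0.05).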

[5] = Formalin, ethanol and freezing effects on renal crystals; set-up: species or system rat
In short: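 Fresh kidney wet-mounts with crystal rank 4–5 were flooded with 10% neutral buffered formalin and photographed repeatedly. Times were 0, 1, 2, 3 and 24 h for melamine-exposed kidney and 0, 10, 20, 30 min and 1 h for cyanuric acid-exposed kidney. Sections in 100% ethanol were checked daily for up to 6 days. Frozen tissue, either freeze–thawed or held at −70 °C, was cut into 6 μm cryosections, unstained or unfixed H&E.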

rats = assay: Clinical observations and survival; assay type: in vivo, rat; settings: pregnant and non-pregnant rats; 1000 mg/kg BW/day
In short: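 Female rats, time-pregnant or non-pregnant, were weight-stratified and randomised from GD10. They were gavaged each morning for 10 days with 1% CMC-Na vehicle or 1000 mg/kg BW/day test compound at 1 mL/100 g (n = 11/group; pregnant high-triazine group n = 13). Observations were made at least twice on day 1, then at least daily, covering skin, fur, eyes, mucosa, autonomic/CNS signs and behaviour. Animals removed early were counted as deaths.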

[6] = Body weight and organ weights standardized to body weight; assay type: in vivo, rat; settings: for GD20 Body weight (g ± SEM) / Heart weight standardized to body weight (% ± SEM) / Left kidney weight standardized to body weight (% ± SEM) / Liver weight standardized to body weight (% ± SEM) / Right kidney weight standardized to body weight (% ± SEM) / Spleen weight standardized to body weight (% ± SEM) / Paired kidney weight standardized to body weight (% ± SEM): 1000 mg/kg BW/day; for Paired kidney weight standardized to body weight (% ± SEM): group mean, 1000 mg/kg/day
[7] = Amniotic fluid triazine analysis by LC-MS/MS; assay type: in vivo, rat; settings: pregnant female rats, pooled by dam; label = dose group; LOD 0.4 μg/mL
In short: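 Amniotic fluid came from GD20 dams gavaged for 10 days with vehicle or 1000 mg/kg BW/day test compound. Melamine and cyanuric acid were measured by a previously published LC-MS/MS method, validated with pre-spiked amniotic fluid. Serum-to-amniotic fluid Pearson correlations were run only on rats with both samples (p ≤ 0.05).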

pregnant rats = assay: Reproductive indices at necropsy; assay type: in vivo, rat
In short: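 Time-pregnant rats were gavaged daily for 10 days from GD10 with 1% CMC-Na or 1000 mg/kg BW/day test compound. At necropsy the gravid uterus was removed whole and weighed, and corpora lutea, implants, and early and late deaths were recorded. Groups were compared against both control and the other triazine group.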

[8] = not pregnant rats, 1000 mg/kg BW/day
[9] = pregnant and non-pregnant pooled
[10] = pregnant rats, 1000 mg/kg BW/day
[11] = dams, 1000 mg/kg BW/day, necropsy GD20

Compound: Oc1nc(O)nc(O)n1 [CYA, cyanuric acid]
- Effect on uric acid serum levels versus control rats ([1]; 1000 mg/kg BW/day): did not appear to have an effect
- Mean BUN of treated rats with renal crystals ([1]; 4 rats (2 pregnant and 2 non-pregnant)): 31 mg/dL
- Blood urea nitrogen (mean ± SEM) [1, 8]: 17.82 ± 2.33 mg/dL
- Creatinine (mean ± SEM) [1, 8]: 0.59 ± 0.07 mg/dL
- Uric acid (mean ± SEM) [1, 8]: 5.26 ± 0.27^& mg/dL
- Mean BUN of the other treated rats (without crystals) [1, 9]: 15 mg/dL
- Mean creatinine of treated rats with crystals [1, 9]: 1.1 mg/dL
- Mean creatinine of treated rats without crystals [1, 9]: 0.5 mg/dL
- Blood urea nitrogen (mean ± SEM) [1, 10]: 17.45 ± 2.26 mg/dL
- Creatinine (mean ± SEM) [1, 10]: 0.59 ± 0.07 mg/dL
- Uric acid (mean ± SEM) [1, 10]: 3.37 ± 0.28 mg/dL
- Area under the curve (AUC) [2]: 1375 ng·h/mL
- Half-life [2]: 59.4 min
- Number of rats with epithelial necrosis in the bladder (kidney and bladder; MEL: pregnant rats, minimal to marked, CYA: 1 pregnant, 2 non-pregnant, mild): Three
- Number of rats with tubular dilation and necrosis (kidney and bladder; kidney, H&E, of 22 treated rats): 5
- Average crown rump length (mean cm ± SEM) (fetuses): 4.10 ± 0.02 cm
- Average fetal body weight (g ± SEM) (fetuses): 4.06 ± 0.05 g
- Litter size (mean ± SEM) (fetuses): 13.2 ± 0.6
- Treated rats that developed renal crystals (percent) (kidney; MEL n = 24, CYA n = 22): 18%
- Number of treated rats that developed renal crystals (kidney; MEL of 24, CYA of 22): 4
- Total feed consumption (g ± SEM) ([3]; not pregnant rats): 158.6 ± 8.8 g
- Total water consumption (g ± SEM) ([3]; not pregnant rats): 264 ± 21.2 g
- Total bw gain (g ± SEM) ([3]; not pregnant rats, 1000 mg/kg BW/day gavage 10 days, brackets indicate negative): 16.0 ± 4.1 g
- Total feed consumption (g ± SEM) ([3]; pregnant rats): 220.1 ± 5.4 g
- Total water consumption (g ± SEM) ([3]; pregnant rats): 353.6 ± 17.5 g
- Total bw gain (g ± SEM) ([3]; pregnant rats, 1000 mg/kg BW/day gavage GD10-20): 94.2 ± 3.3 g
- MEL concentration, Serum [4]: <LOD
- Stability of crystals to freeze–thaw cycles ([5]; frozen kidney tissue, CYA stable if held at −70 °C): dissolved
- Time at which almost all crystals were gone in formalin ([5]; kidney wet-mount sections): 30 min
- Maternal health during 10 day dosing period (rats): no treatment related health effects
- GD20 Body weight (g ± SEM) ([6]; not pregnant rats): 234.3 ± 4.5 g
- Heart weight standardized to body weight (% ± SEM) ([6]; not pregnant rats): 0.38 ± 0.01%
- Left kidney weight standardized to body weight (% ± SEM) ([6]; not pregnant rats): 0.43 ± 0.02%
- Liver weight standardized to body weight (% ± SEM) ([6]; not pregnant rats): 3.48 ± 0.07 %
- Right kidney weight standardized to body weight (% ± SEM) ([6]; not pregnant rats): 0.45 ± 0.03%
- Spleen weight standardized to body weight (% ± SEM) ([6]; not pregnant rats): 0.23 ± 0.02%
- Paired kidney weight standardized to body weight (% ± SEM) ([6]; not pregnant rats): 0.88% and 0.88 ± 0.05%
- GD20 Body weight (g ± SEM) ([6]; pregnant rats): 351.3 ± 6.1 g
- Heart weight standardized to body weight (% ± SEM) ([6]; pregnant rats): 0.30 ± 0.01%
- Left kidney weight standardized to body weight (% ± SEM) ([6]; pregnant rats): 0.28 ± 0.02%
- Liver weight standardized to body weight (% ± SEM) ([6]; pregnant rats): 3.58 ± 0.09%
- Right kidney weight standardized to body weight (% ± SEM) ([6]; pregnant rats): 0.30 ± 0.01%
- Spleen weight standardized to body weight (% ± SEM) ([6]; pregnant rats): 0.17 ± 0.01%
- Paired kidney weight standardized to body weight (% ± SEM) ([6]; pregnant rats): 0.58% and 0.58 ± 0.03%
- Standardized paired kidney weight of individual rats with renal crystals ([6]; two non-pregnant rats with crystals, both the same value): 1.22%
- Standardized paired kidney weight of individual rats with renal crystals ([6]; two pregnant rats with crystals): 0.74% and 0.77%
- MEL concentration, Amniotic Fluid [7]: <LOD
- Effect on reproductive indices compared with controls (pregnant rats; 1000 mg/kg BW/day): did not appear to have an effect
- No. corpea lutea (mean ± SEM) (pregnant rats; dams, 1000 mg/kg BW/day gavage GD10-20, necropsy GD20): 15.1 ± 0.5
- Early and late deaths (mean% of implants ± SEM) (pregnant rats; [11]): 3.4 ± 1.6 % of implants
- Early deaths (mean% of implants ± SEM) (pregnant rats; [11]): 1.3 ± 0.9 % of implants
- Implant efficiency (mean% ± SEM) (pregnant rats; [11]): 90.7 ± 3.0%
- Late deaths (mean% of implants ± SEM) (pregnant rats; [11]): 2.0 ± 1.6 % of implants
- No. fetuses alive (mean ± SEM) (pregnant rats; [11]): 13.2 ± 0.6
- No. implants (mean ± SEM) (pregnant rats; [11]): 13.6 ± 0.5
- Percent alive both genders (mean% ± SEM) (pregnant rats; [11]): 96.7 ± 1.6%
- Percent live females (mean% ± SEM) (pregnant rats; [11]): 40.7 ± 3.8%
